Compound activity (PubChem BioAssay)
Compounds with a hit are over-represented: about 2.6% of the library has one in this group of screens.
SENP8 block-1: SENP8 protease inhibitors, primary screen, biochemical, luminescence. 1.2% of 330,000 active. AID 2540, 2010. Sentrin-specific protease 8 (Homo sapiens), Q96LD8. purified SENP8, Z-RLRGG-aminoluciferin cleavage. inhibition, % at 10 µM; in the data active means inhibition above about 50%
SENP7 block: SENP7 protease inhibitors, primary screen, biochemical, luminescence, uHTS; inhibition, % at 5 µM; Sentrin-specific protease 7 (Homo sapiens), Q9BQF6; 1.5% of 330,000 active; recombinant SENP7, Z-RLRGG-aminoluciferin luminescence, 40 min;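 active means inhibition above about 50% at the single test dose, limit read from the data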
Target sequence (Q9BQF6 706-1050 limits assumed): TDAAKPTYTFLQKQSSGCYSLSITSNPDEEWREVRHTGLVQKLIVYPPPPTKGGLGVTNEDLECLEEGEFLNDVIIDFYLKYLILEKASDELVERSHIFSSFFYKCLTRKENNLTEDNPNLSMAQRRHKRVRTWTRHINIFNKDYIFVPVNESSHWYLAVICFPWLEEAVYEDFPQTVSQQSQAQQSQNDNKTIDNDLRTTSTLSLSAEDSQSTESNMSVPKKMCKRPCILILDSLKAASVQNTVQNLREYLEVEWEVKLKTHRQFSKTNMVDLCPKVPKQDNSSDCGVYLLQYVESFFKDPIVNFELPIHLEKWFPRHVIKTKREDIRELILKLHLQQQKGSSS
SENP8 block-2: human SENP8 protease inhibitors, primary screen, biochemical, fluorescence, Nedd8 protein substrate, uHTS. inhibition, % at 20 µM. Sentrin-specific protease 8 (Homo sapiens), Q96LD8. recombinant SENP8. 0.64% of 360,000 active; in the data active means inhibition mostly above about 40%, no sharp cut-off; inactive means mostly below about 27%
SENP6 block: SENP6 protease inhibitors, primary screen, biochemical, luminescence, uHTS. Sentrin-specific protease 6 (Homo sapiens), Q9GZR1. Recombinant SENP6 catalytic domain, aminoluciferin luminescence. inhibition, % at 10 µM. 1.8% of 330,000 active;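 active means inhibition above about 50% at the single tested dose, limit read from the data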
Platelet DG rel: inhibitors of platelet dense granule secretion, primary screen, cell-based, MLPCN, human platelets; human platelet-rich plasma, SFLLRN dense granule ATP release, luminescence; inhibition, %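 (compounds screened at 7.5 µM in platelet-rich plasma)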; 0.22% of 300,000 active;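 active means mean replicate score, as percent of positive control, at or above 50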
SENP1 inh: human SENP1 catalytic domain inhibitors, primary screen, biochemical, FRET, uHTS. recombinant SENP1 catalytic domain, CyPet-SUMO1-YPet FRET cleavage. 0.21% of 360,000 active. inhibition, % at 10 µM. Sentrin-specific protease 1 (Homo sapiens), Q9P0U3. AID 624204, 2012;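 active means inhibition at least 30% at 10 µM, raw YFP signal under a set limit, fluorescence ratio 0.5 to 1.5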
Target sequence (Q9P0U3 419-644 limits assumed): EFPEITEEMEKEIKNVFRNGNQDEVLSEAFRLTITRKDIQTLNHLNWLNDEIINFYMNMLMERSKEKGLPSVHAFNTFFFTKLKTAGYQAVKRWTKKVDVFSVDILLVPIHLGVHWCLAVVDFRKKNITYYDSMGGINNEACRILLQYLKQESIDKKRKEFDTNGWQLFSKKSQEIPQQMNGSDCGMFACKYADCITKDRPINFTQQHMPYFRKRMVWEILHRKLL
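Material: hSENP1 catalytic domain, recombinant; medium: Tris pH 8 with BME, BSA, NP40 and catalase; compound: single concentration of 10 µM compound, 0.5% DMSO final; technique: FRET read of cyan and yellow fluorescence; timing: 50 min enzyme reaction, room temperature, light-protected; reagent: SFCypet-SUMO1-SFYpet substrate at 25 nM; control set: no-enzyme low, enzyme-DMSO high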
SENP8 inh conf: human SENP8 protease inhibitors, confirmation, biochemical, Nedd8 protein substrate, single concentration | 15% of 1,400 active | inhibition, % at 25 µM | purified SENP8, Nedd8-AMC/pro-Nedd8 cleavage fluorescence, 30 min | shares compounds with SENP8 block-2; in the data active means inhibition mostly above about 39%, no sharp cut-off; inactive means mostly below about 34%
Each line names hits and unclear results; the compound was inactive in the other large screens (follow-up assays come after a bar, where shown).

COc1ccc(NC(=O)c2cccc(S(=O)(=O)N3CCOCC3)c2)cn1	SENP8 block-2 79.6 | SENP8 inh conf inactive
NS(=O)(=O)c1ccc(N/N=C/c2ccc[nH]2)c([N+](=O)[O-])c1	SENP8 block-2 35.2 | SENP8 inh conf inactive
Cc1cccc(OCCC(=O)Nc2c(C)n(C)n(-c3ccccc3)c2=O)c1	SENP8 block-2 42 | SENP8 inh conf inactive
CCOC(=O)c1c(N)c2cc([N+](=O)[O-])ccc2n1C	SENP8 block-2 47 | SENP8 inh conf inactive
COCCCN1C(=O)C(=O)/C(=C(/O)c2ccc(S(=O)(=O)N3CCCCC3)cc2)C1c1ccc(O)cc1 (stereo not given)	SENP8 block-2 45.4 | SENP8 inh conf inactive
Cc1cccc(NC(=O)Nc2nnc([C@H]3C[C@H](O)[C@@H](CO)O3)s2)c1	none (no result: SENP8 block-1, SENP7 block, SENP6 block, Platelet DG rel)
COc1cccc(C2=NC(C)(C)NC(c3ccccc3O)C2)c1 (stereo not given)	none (no result: Platelet DG rel)
CN1CCN(C(=O)c2cc3c(c(-c4cccc(-c5cc6ccccc6o5)c4)n2)[C@@H](CCO)N(S(=O)C(C)(C)C)C3)CC1 (stereo not given in full)	none (no result: SENP8 block-1, SENP7 block, SENP6 block, Platelet DG rel)
Cc1ccc(S(=O)(=O)NC(=O)C2(C)CCN2C(=O)C2(c3ccc(Cl)cc3)CCC2)nc1 (stereo not given)	none (no result: SENP8 block-1, SENP7 block, SENP6 block, Platelet DG rel)
Cc1c(C(=O)Nc2ccc(Nc3ccccc3)cc2)cccc1[N+](=O)[O-]	none
O=C(NC1CCCC1)C(c1cccs1)N(Cc1ccco1)C(=O)c1csnn1 (stereo not given)	SENP8 block-2 40 | SENP8 inh conf inactive
COc1ccc(CCNC(=O)CSc2nc(=O)n3cc(C)ccc3n2)cc1OC	SENP8 block-2 62 | SENP8 inh conf inactive
CC(C(=O)NC(=O)NC1CCCCC1)N(C)CC(=O)Nc1ccc(F)c(F)c1F (stereo not given)	none
Cc1nc([N+](=O)[O-])c(Br)n1CC(=O)c1ccc(Cl)cc1	SENP8 block-2 42 | SENP8 inh conf inactive
CC(C)[C@H](NC(=O)N1c2ccccc2NC(=O)[C@@H]1C(C)C)C(=O)N[C@@H](Cc1ccccc1)C(=O)O	SENP8 block-2 54 | SENP8 inh conf inactive
Nc1c(C(=O)c2ccc(Cl)cc2)sc2nsc(SCCN3CCOCC3)c12	none
CCC(=O)NC(Nc1sc2c(c1C(=O)OC)CCCC2)(C(F)(F)F)C(F)(F)F	SENP8 block-2 43 | SENP8 inh conf inactive
Clc1ccccn1	none (no result: Platelet DG rel)
COC(C(=O)NC(C(C)C)C(C)C)c1ccccc1 (stereo not given)	none
N#C/C(=C\c1ccc(O)c(Br)c1)C(=O)N1CCCCC1	none
COc1ccc(C(CNC(=O)c2cccc(S(=O)(=O)N(C)c3ccccc3)c2)N2CCCC2)cc1 (stereo not given)	none (no result: Platelet DG rel)
COc1ccc(CN=C2NN=C(c3ccc(Cl)cc3)CS2)cc1	none
CC1C/C(=N/Nc2ccc([N+](=O)[O-])cc2[N+](=O)[O-])CC(C)(C)C1 (stereo not given)	SENP8 block-2 45.5 | SENP8 inh conf inactive
C=C(CN(C)C)C(=O)c1cc(C)ccc1C	none (no result: SENP8 block-1, SENP7 block, SENP6 block, Platelet DG rel)
C[C@@H]1CN([C@H](C)CO)C(=O)Cc2cc(NS(=O)(=O)c3cn(C)cn3)ccc2O[C@H]1CN(C)S(=O)(=O)c1ccc(Cl)cc1	none (no result: Platelet DG rel)
CCOC(=O)c1sc(NC(=O)/C=C/c2c(F)cccc2Cl)nc1C	none
N#Cc1ccc(S(=O)(=O)N2CCC(C(=O)Nc3cccc(C(=O)NC4CC4)c3)CC2)cc1	none (no result: Platelet DG rel)
Nc1ccc(-c2nc3ccc(-c4nc5ccccc5o4)cc3[nH]2)cc1	none
CC(=O)Nc1ccc(N=c2cc([N+](=O)[O-])cc(Cl)n2O)cc1	SENP8 block-2 51.3 | SENP8 inh conf inactive
CCCn1nc([N+](=O)[O-])c(C(C#N)c2nc3ccccc3o2)c(Cl)c1=O (stereo not given)	SENP8 block-2 42.7 | SENP8 inh conf inactive
CN(C)c1ccc(N=Cc2nc(-c3ccccc3)oc2O)cc1	SENP8 block-2 40 | SENP8 inh conf inactive
CCOC(=O)C1=C(C)NC(=O)NC1c1ccc(OCCO)c(OC)c1 (stereo not given)	SENP8 block-2 40 | SENP8 inh conf inactive
O=C(C[n+]1cc(Br)cc(Br)c1)c1ccc(Cl)cc1	none
CCn1cc(CN2CCC(n3nccc3NC(=O)CCc3ccccc3)CC2)cn1	none
O=[N+]([O-])c1ccc(N/N=C/c2sc(N3CCOCC3)nc2-c2ccccc2)c(S(=O)(=O)Nc2ccccc2Cl)c1	SENP8 block-2 46 (no result: SENP8 block-1, SENP7 block, SENP6 block, Platelet DG rel) | SENP8 inh conf inactive
O=S(=O)(c1ccccc1)N1CCN(C2CCCCCCC2)CC1	SENP8 block-2 40.7 | SENP8 inh conf inactive
NS(=O)(=O)c1ccc(CCNC(=O)COC(=O)C2CCN(c3ccc(C(F)(F)F)cn3)CC2)cc1	none
CCOc1ccc2nc(NC(=O)COC)sc2c1	none
Cc1cc(C(=O)N/N=C/c2ccc([N+](=O)[O-])s2)c2ccccc2n1	SENP8 block-2 46 | SENP8 inh conf inactive
CCOc1[nH]n(-c2ccccc2)c(=O)c1C=Nc1ccc(C(=O)OC)cc1	SENP8 block-2 53.5 | SENP8 inh conf inactive
Cc1cccc(NC(=O)CCOc2ccccc2)c1	SENP8 block-2 40 | SENP8 inh conf inactive
Cc1ccc2nc(SCC(=O)NCCc3ccccc3)nc(=O)n2c1	none
CC(C)[C@H](NC(=O)N1CC(=O)Nc2ccccc21)C(=O)N[C@H](Cc1c[nH]c2ccccc12)C(=O)O	SENP8 block-2 44 | SENP8 inh conf inactive
O=C(NCCN1CCOCC1)c1ccc([N+](=O)[O-])cc1[N+](=O)[O-]	SENP8 block-2 46 | SENP8 inh conf inactive
COc1cccc(C(=O)NNC(=O)c2ccc3ccccc3c2)c1	none (no result: SENP8 block-1, SENP7 block, SENP6 block, Platelet DG rel)
CCOc1[nH]n(-c2ccccc2)c(=O)c1C=Nc1ccc(Cl)cc1	SENP8 block-2 40.3 | SENP8 inh conf inactive
Cc1[nH][nH]c(=O)c1C(c1c(C)[nH][nH]c1=O)c1cn(Cc2ccccc2Cl)c2ccccc12	SENP8 block-2 79.1 (no result: SENP8 block-1, SENP7 block, SENP6 block) | SENP8 inh conf 73.3
c1ccc(-c2nc(-c3ccccn3)nc(-c3ccccn3)n2)nc1	none
CC(C(=O)Nc1ccc(C(N)=O)cc1)N1C(=O)c2ccccc2S1(=O)=O (stereo not given)	none
Nc1c(Cl)cc(-c2cn(CCC(=O)O)c(-c3ccncc3)n2)cc1Cl	none (no result: Platelet DG rel)
COc1ccc(Br)cc1-c1noc(-c2ccccc2F)n1	none
CN1CCC(=NNC(=O)C(=O)NC2CCCC2)CC1	SENP8 block-2 40 | SENP8 inh conf inactive
